Published values from different studies.
Lines come from different studies, so protocols differ.
OPRK1: Kappa-type opioid receptor (OPRK1, Homo sapiens, UniProt P41145)
PFF0160c: Dihydroorotate dehydrogenase (quinone), mitochondrial (PFF0160c, Plasmodium falciparum, UniProt Q08210)
CNR1: Cannabinoid receptor 1 (CNR1, Homo sapiens, UniProt P21554)

CC(=O)S(=O)(=O)c1ccc(C(=O)N[C@H]2CC[C@@]3(O)[C@H]4Cc5ccc(O)c6c5[C@@]3(CCN4CC3CC3)[C@H]2O6)s1 — Ki (OPRK1; ligand displacement, radioligand; cell membranes): 1.64 nM
Brc1ccc2c(c1)C(c1ccccn1)=NCc1c(-c3cnco3)ncn1-2 — Ki (OPRK1; ligand displacement, radioligand): 2100 nM
CCNC(=O)c1nn(C)c(Cc2ccc(C(F)(F)F)nc2)c1C — IC50 (PFF0160c; enzyme activity, inhibitor): 5200 nM
CCCCCn1c(O)c(N=NC(=O)c2ccccc2)c2ccccc21 — EC50 (CNR1; β-arrestin recruitment, agonist): 780 nM
CCCCCc1cc(O)c2c(c1)OC(C)(CCC=C(C)C)C=C2 (stereo not drawn) — Ki (CNR1; ligand displacement, radioligand): 6760 nM
Cn1nc2c(=O)n(C3CC3)cnc2c1[C@](O)(c1cnc(C(F)(F)F)c(Cl)c1)C1CC1 — IC50 (PFF0160c; enzyme activity, inhibitor): 20 nM
C=CCCCn1c(O)c(N=NC(=O)c2ccccc2)c2ccccc21 — EC50 (CNR1; β-arrestin recruitment, agonist): 1040 nM
NC(=O)c1ccc(C(=O)N[C@H]2CC[C@@]3(O)[C@H]4Cc5ccc(O)c6c5[C@@]3(CCN4CC3CC3)[C@H]2O6)s1 — Ki (OPRK1; ligand displacement, radioligand; cell membranes): 1.91 nM
CCn1ccc2c(Cc3ccc(C(F)(F)F)nc3)n(C)nc2c1=O — IC50 (PFF0160c; enzyme activity, inhibitor): 1580 nM
NS(=O)(=O)c1ccc(C(=O)N[C@H]2CC[C@@]3(O)[C@H]4Cc5ccc(O)c6c5[C@@]3(CCN4CC3CC3)[C@H]2O6)s1 — Ki (OPRK1; ligand displacement, radioligand; cell membranes): 3.93 nM
COC(=O)[C@@H](NC(=O)c1nn(Cc2ccc(F)cc2)c2ccccc12)C(C)C — EC50 (CNR1; G protein activation, agonist): ~4 nM
CC[C@@](O)(c1ccc(F)c(Cl)c1)c1c2ccn(C3CC3)c(=O)c2nn1C — IC50 (PFF0160c; enzyme activity, inhibitor): 6.31 nM
CNC(=O)c1ccc(-c2cnn3ccc(C(=O)N(C)c4ccc(Cl)c(C(=O)OC)c4)cc23)cc1 — IC50 (Serine/threonine-protein kinase WNK1 (WNK1, Homo sapiens, UniProt Q9H4A3); enzyme activity, inhibitor): > 30000 nM
Cn1nc2c(=O)n(C3CC3)cc(C3CC3)c2c1Cc1ccc(C(F)(F)F)nc1 — IC50 (PFF0160c; enzyme activity, inhibitor): 39.8 nM
CC(=O)Nc1ccc(C(=O)N[C@H]2CC[C@@]3(O)[C@H]4Cc5ccc(O)c6c5[C@@]3(CCN4CC3CC3)[C@H]2O6)s1 — Ki (OPRK1; ligand displacement, radioligand; cell membranes): 4.96 nM
